Experimental data taken from ChEMBL document CHEMBL3525900, “Pharmacokinetics, distribution, and metabolism of [14C]sunitinib in rats, monkeys, and humans” (Drug Metab Dispos, 2012).

Key:
Conditions in all cases: in vivo
[1] = Drug excretion in feces of female Sprague-Dawley rat treated with [14C]sunitinib at 5 mg/kg, iv administered as single dose by liquid scintillation counting; type: ADME, organism-based; set-up: dose 5 mg/kg, dosed compound name [14C]Sunitinib, route intravenous
Method in brief: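 Five female rats given a single tail-vein bolus of [14C]sunitinib L-malate, 5 mg/kg free base equivalents (50 µCi/kg). Urine and feces collected over 0-72 h into dry-ice cooled containers. Urine counted directly by liquid scintillation; feces homogenized and combusted in oxygen before counting. Expired air also monitored.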

[2] = Drug excretion in feces of female cynomolgus monkey treated with [14C]sunitinib at 6 mg/kg, po administered as single dose by liquid scintillation counting; type: ADME, organism-based, Macaca fascicularis; set-up: dose 6 mg/kg, dosed compound name [14C]Sunitinib, route oral
Method in brief: (§1)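 Cynomolgus monkeys given one oral gavage dose of [14C]sunitinib L-malate, 6 mg/kg (37 µCi/kg). Urine collected at 0-4, 4-8 and 8-24 h, feces at 0-8 and 8-24 h, then both daily to 14 days; samples stored at -80 °C. Duplicate urine aliquots counted by liquid scintillation; homogenized feces combusted before counting.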

[3] = Drug excretion in feces of male cynomolgus monkey treated with [14C]sunitinib at 6 mg/kg, po administered as single dose by liquid scintillation counting; type: ADME, organism-based, Macaca fascicularis; set-up: dose 6 mg/kg, dosed compound name [14C]Sunitinib, route oral; method in brief: as §1
[4] = Drug excretion in feces of female Sprague-Dawley rat treated with [14C]sunitinib at 15 mg/kg, po administered as single dose by liquid scintillation counting; type: ADME, organism-based; set-up: dose 15 mg/kg, dosed compound name [14C]Sunitinib, route oral
Method in brief: (§2)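 Female and male rats given one oral gavage dose, 15 mg/kg free base equivalents (50 µCi/kg). Urine and feces collected on dry ice, protected from light, over 0-4, 4-8 and 8-24 h, then daily to 72 h. Urine aliquots counted by liquid scintillation; homogenized feces combusted in oxygen before counting. Counts 5 min, external quench correction.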

[5] = Drug excretion in feces of male Sprague-Dawley rat treated with [14C]sunitinib at 15 mg/kg, po administered as single dose by liquid scintillation counting; type: ADME, organism-based; set-up: dose 15 mg/kg, dosed compound name [14C]Sunitinib, route oral; method in brief: as §2
[6] = Drug excretion in feces of human treated with [14C]sunitinib at 50 mg, po administered as single dose by liquid scintillation counting

Compound recovery [1] | Compound recovery [2] | Compound recovery [3] | Compound recovery [4] | Compound recovery [5] | Compound recovery [6] | SMILES
6.1% | 5.9% | 6.3% | 3.5% | 4.3% | – | CCN(CC)CCNC(=O)c1c(C)[nH]c(/C=C2\C(=O)Nc3ccc(O)cc32)c1C
1.1% | 0.8% | 1% | 1.7% | – | metabolite_not_detected | Cc1[nH]c(/C=C2\C(=O)Nc3ccc(F)cc32)c(C)c1C(=O)NCCN
